Test results published in ChEMBL document CHEMBL2016483, “Discovery of novel and potent heterocyclic carboxylic acid derivatives as protein tyrosine phosphatase 1B inhibitors” (Bioorg Med Chem Lett, 2012).
Active and inactive are the calls of the source.

Key:
[1] = molecular target: T1, Tyrosine-protein phosphatase non-receptor type 1 (Homo sapiens, UniProt P18031); experiment: Inhibition of human recombinant PTP1B expressed in Escherichia coli using para-nitrophenyl phosphate as substrate preincubated for 30 mins followed by substrate addition measured by […] analysis
T1 sequence (P18031 whole entry): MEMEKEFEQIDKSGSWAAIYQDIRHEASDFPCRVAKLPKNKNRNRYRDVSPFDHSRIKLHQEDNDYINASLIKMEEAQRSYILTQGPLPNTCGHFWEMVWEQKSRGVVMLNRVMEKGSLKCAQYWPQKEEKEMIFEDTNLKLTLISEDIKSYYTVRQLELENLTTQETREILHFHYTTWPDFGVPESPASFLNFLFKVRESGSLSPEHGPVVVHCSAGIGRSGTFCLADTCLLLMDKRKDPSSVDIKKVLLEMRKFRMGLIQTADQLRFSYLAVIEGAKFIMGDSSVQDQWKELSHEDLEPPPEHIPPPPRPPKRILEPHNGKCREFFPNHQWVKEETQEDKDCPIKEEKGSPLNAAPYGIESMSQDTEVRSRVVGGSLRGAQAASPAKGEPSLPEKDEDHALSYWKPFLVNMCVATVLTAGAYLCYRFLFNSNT

[2] = Apparent permeability by PAMPA assay; type: ADME
Liver = experiment: Metabolic stability of the compound in mouse liver microsomes assessed as metabolic rate at 1 uM after 30 mins by LC-MS-MS analysis; type: ADME, Microsome; conditions: 0.5 h
Outline: (§1)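 Mouse and rat liver microsomes, metabolic rate read at 30 min. Stable was defined as metabolic rate <0.1 nmol/min/mg or 80% remaining at 30 min.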

Liver microsomes = experiment: Metabolic stability of the compound in rat liver microsomes assessed as metabolic rate at 1 uM after 30 mins by LC-MS-MS analysis; type: ADME, Microsome; conditions: 0.5 h; outline: as §1
[3] = Apparent permeability across human Caco2 cells; type: ADME, cell-based; conditions: Caco-2
[4] = molecular target: T2, Tyrosine-protein phosphatase non-receptor type 1 (Homo sapiens) (UniProt P18031); experiment: Non-competitive inhibition of human recombinant PTP1B-mediated para-nitrophenyl phosphate hydrolysis preincubated for 30 mins measured by spectrophotometric analysis
T2 sequence (whole entry): T1 sequence (P18031 whole entry)

[5] = AUC (0 to t) in C57BL/6J mouse at 30 mg/kg, po; type: ADME, organism-based; set-up: dose 30 mg/kg, route oral; conditions: plasma
[6] = AUC (0 to t) in C57BL/6J mouse at 3 mg/kg, iv; type: ADME, organism-based; set-up: dose 3 mg/kg, route intravenous; conditions: plasma
[7] = Cmax in C57BL/6J mouse at 30 mg/kg, po; type: ADME, organism-based; set-up: dose 30 mg/kg, route oral; conditions: in vivo
[8] = Tmax in C57BL/6J mouse at 30 mg/kg, po; type: ADME, organism-based; set-up: dose 30 mg/kg, route oral; conditions: in vivo
[9] = molecular target: T3, Tyrosine-protein phosphatase non-receptor type 2 (Homo sapiens) (UniProt P17706); experiment: Inhibition of TCPTP using para-nitrophenyl phosphate as substrate at 100 uM preincubated for 30 mins followed by substrate addition measured by […] analysis
T3 sequence (whole entry): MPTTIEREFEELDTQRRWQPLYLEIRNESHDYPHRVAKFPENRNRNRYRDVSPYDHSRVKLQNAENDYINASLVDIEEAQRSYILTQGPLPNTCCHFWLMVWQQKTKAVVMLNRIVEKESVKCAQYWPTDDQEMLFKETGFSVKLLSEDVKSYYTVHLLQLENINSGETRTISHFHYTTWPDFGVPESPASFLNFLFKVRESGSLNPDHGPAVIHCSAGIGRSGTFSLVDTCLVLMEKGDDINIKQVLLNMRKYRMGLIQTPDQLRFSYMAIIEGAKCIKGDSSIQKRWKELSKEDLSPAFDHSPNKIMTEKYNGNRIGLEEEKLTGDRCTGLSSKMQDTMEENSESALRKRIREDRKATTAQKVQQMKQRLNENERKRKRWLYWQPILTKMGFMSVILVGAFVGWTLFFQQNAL
Outline: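 TCPTP counter-screen in the same pNPP assay format, tested at 100 µM. Read as percent inhibition.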

[10] = Oral bioavailability in C57BL/6J mouse at 30 mg/kg; type: ADME, organism-based; conditions: in vivo
[11] = Clearance in C57BL/6J mouse at 3 mg/kg, iv; type: ADME, organism-based; set-up: dose 3 mg/kg, route intravenous; conditions: in vivo
[12] = Elimination half life in C57BL/6J mouse at 3 mg/kg, iv; type: ADME, organism-based; set-up: dose 3 mg/kg, route intravenous; conditions: in vivo, read-out: beta t1/2 (converted)
[13] = Tmax in C57BL/6J mouse at 3 mg/kg, iv; type: ADME, organism-based; set-up: dose 3 mg/kg, route intravenous; conditions: in vivo
[14] = Volume of distribution at steady state in C57BL/6J mouse at 3 mg/kg, iv; type: ADME, organism-based; set-up: dose 3 mg/kg, route intravenous; conditions: in vivo, read-out: Vdss
[15] = Cmax in C57BL/6J mouse at 3 mg/kg, iv; type: ADME, organism-based; set-up: dose 3 mg/kg, route intravenous; conditions: in vivo

Row | Structure (SMILES) | Ki [1] [nM] | Papp [2] [×10⁻⁶ cm/s] | Drug metabolism (Liver) [nmol/min/mg] | Drug metabolism (Liver microsomes) [nmol/min/mg] | other results
1 | COC(=O)c1c(O)cccc1OC/C=C/c1ccc(F)c(-c2cc(C(=O)O)no2)c1 |  |  |  |  | Papp [3]: > 1 ×10⁻⁶ cm/s
2 | COc1ccc(C(Cc2ccc(-c3nc(C(=O)O)cs3)cc2)c2nc(-c3cccc(F)c3)no2)cc1 (stereo not drawn) | 500 | 6 | 0 | 0.04 | 
3 | COc1ccc(C(Cc2ccc(-c3cc(C(=O)O)on3)cc2)c2nc(-c3ccc(Cl)cc3)no2)cc1 (stereo not drawn) | 300 | 48 | 0 | 0.03 | inhibition [4]: Active; AUC(0-t) [5]: 3.6 µM·h; AUC(0-t) [6]: 0.98 µM·h; Cmax [7]: 1340 nM; Tmax [8]: 1 h; inhibition [9]: < 10%; bioavailability [10]: 36%; clearance [11]: 99 mL/min/kg; half-life [12]: 1.08 h; Tmax [13]: 4.98 min; Vd [14]: 4 L/kg; Cmax [15]: 1870 nM
4 | O=C(O)c1csc(-c2ccc(CC(c3ccc(F)cc3)c3nc(-c4cccc(F)c4)no3)cc2)n1 (stereo not drawn) | 500 | 10 | 0 | 0.01 | 
5 | O=C(O)c1cc(-c2ccc(CC(C(=O)c3ccc(F)cc3)c3ccc(F)cc3)cc2)no1 (stereo not drawn) | 1500 | 8 | 0.01 | 0.02 | 
6 | O=C(O)c1cc(-c2ccc(CC(C(=O)c3cc(F)cc(F)c3)c3ccc(F)cc3)cc2)no1 (stereo not drawn) | 2400 |  |  |  | 
7 | O=C(O)c1cc(-c2ccc(CC(c3ccccc3)c3nc(-c4ccccc4)no3)cc2)no1 (stereo not drawn) | 4000 | 45 | 0.04 | 0.03 | AUC(0-t) [5]: 13 µM·h; AUC(0-t) [6]: 1.8 µM·h; Cmax [7]: 7200 nM; Tmax [8]: 1 h; inhibition [9]: < 10%; bioavailability [10]: 70%; clearance [11]: 63 mL/min/kg; half-life [12]: 1 h; Tmax [13]: 4.8 min; Vd [14]: 4.8 L/kg; Cmax [15]: 1500 nM
8 | O=C(O)c1cc(-c2ccc(CC(C(=O)c3ccc(Cl)cc3)c3ccc(F)c(F)c3)cc2)no1 (stereo not drawn) | 800 | 168 | 0 | 0 | AUC(0-t) [5]: 3 µM·h; AUC(0-t) [6]: 2.4 µM·h; Cmax [7]: 1900 nM; Tmax [8]: 1 h; inhibition [9]: < 10%; bioavailability [10]: 13%; clearance [11]: 38 mL/min/kg; half-life [12]: 1.9 h; Tmax [13]: 4.98 min; Vd [14]: 4 L/kg; Cmax [15]: 4500 nM
9 | O=C(O)c1onc(-c2ccc(CC(C(=O)c3ccccc3)c3ccccc3)cc2)c1C(=O)O (stereo not drawn) | 40000 |  |  |  | 
10 | O=C(O)c1ccc(-c2ccc(CC(C(=O)c3ccccc3)c3ccccc3)cc2)[nH]1 (stereo not drawn) | 2900 |  |  |  | 

Continued by falling Ki [1], values first:

Row | Ki [1] [nM] | Papp [2] [×10⁻⁶ cm/s] | Drug metabolism (Liver) [nmol/min/mg] | Drug metabolism (Liver microsomes) [nmol/min/mg] | Structure (SMILES) | other results
11 | 16300 |  |  |  | O=C(O)c1cc(-c2ccc(CC(C(=O)c3ccccc3)c3ccccc3)cc2)n[nH]1 (stereo not drawn) | 
12 | 7800 |  |  |  | Cn1nc(-c2ccc(CC(C(=O)c3ccccc3)c3ccccc3)cc2)cc1C(=O)O (stereo not drawn) | 
13 | 7800 |  |  |  | O=C(O)c1coc(-c2ccc(CC(C(=O)c3ccccc3)c3ccccc3)cc2)n1 (stereo not drawn) | 
14 | 7700 |  |  |  | O=C(O)C1CC(=O)N(c2ccc(CC(C(=O)c3ccccc3)c3ccccc3)cc2)C1 (stereo not drawn) | 
15 | 5100 |  |  |  | O=C(O)C1CCN(c2ccc(CC(C(=O)c3ccccc3)c3ccccc3)cc2)C1=O (stereo not drawn) | 
16 | 1800 |  |  |  | O=C(O)c1csc(-c2ccc(CC(C(=O)c3ccc(F)c(F)c3)c3ccc(F)cc3)cc2)n1 (stereo not drawn) | 
17 | 1400 | 16 | 0 | 0.01 | O=C(O)c1cc(-c2ccc(CC(C(=O)c3ccc(F)c(F)c3)c3ccc(F)cc3)cc2)no1 (stereo not drawn) | 
18 | 1200 | 85 | 0.05 | 0.02 | O=C(O)c1csc(-c2ccc(CC(C(=O)c3ccccc3)c3ccccc3)cc2)n1 (stereo not drawn) | 
19 | 1100 | 103 | 0.06 | 0.02 | O=C(O)c1cc(-c2ccc(CC(C(=O)c3ccccc3)c3ccccc3)cc2)no1 (stereo not drawn) | inhibition [9]: < 10%
20 | 600 |  |  |  | O=C(O)c1csc(-c2ccc(CC(C(=O)c3ccc(Cl)cc3)c3ccc(F)c(F)c3)cc2)n1 (stereo not drawn) | inhibition [9]: < 10%
21 | 400 | 4 | 0 | 0.01 | COc1ccc(-c2noc(C(Cc3ccc(-c4cc(C(=O)O)on4)cc3)c3ccc(F)cc3)n2)cc1 (stereo not drawn) | inhibition [9]: < 10%
